Measured values published in publication PMC11168086 (RSC Advances, 2024).
≈ marks a conversion by molar mass, not a printed value.

Columns and labels:
[1] = tested on: MCF7 (breast cancer) cells; assay: MTT antiproliferative assay, MCF7; type: cell-based, human; conditions: for IC50: MCF-7, MTT, 72 h; for Lipophilic efficiency (LipE = pIC50 – logP): MCF-7
Method in brief: (§1)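 Cells from ECACC were grown in MEM with 10% FBS, non-essential amino acids and penicillin-streptomycin, at 37 °C and 5% CO2. Cells were seeded at 5000 per well, left overnight, then exposed to test compound 72 h. MTT was added for 4 h, and formazan was dissolved in DMSO (60 min, 37 °C) and read at 545 nm. Compounds giving >50% inhibition at 10 μM were rerun over 0.1–30 μM for IC50. Two independent experiments used five wells each, with cisplatin as positive control.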

[2] = Kinetic aqueous solubility; type: physicochemical; conditions: PBS buffer, pH 7.4, aqueous buffer, kinetic from dmso stock
Method in brief: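 10 mM DMSO stocks were diluted into PBS pH 7.4 to a 500 μM target and shaken 2 h at room temperature. Samples were vacuum-filtered, diluted with acetonitrile to prevent precipitation, and scanned by UV-vis over 250–500 nm. Concentration was derived from a 3-point calibration at each compound's λmax.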

[3] = Intestinal-specific PAMPA; type: in vitro ADME; conditions: pH 6.5
Method in brief: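 Donor solutions at nominal 500 μM came from 10 mM DMSO stocks diluted in phosphate donor buffer, pH 6.5. The acceptor buffer held 5% DMSO. The membrane was phosphatidylcholine plus cholesterol in chloroform/dodecane/hexane (5:25:70 v/v). Plates were incubated 4 h at 37 °C, covered. Acceptor UV-vis absorbance was read over 250–500 nm. Pa was calculated by the Wohnsland–Faller equation from acceptor versus equilibrium absorbance at λmax.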

[4] = tested on: MDA-MB-231 (breast cancer) cells; assay: MTT antiproliferative assay, MDA-MB-231; type: cell-based, human; conditions: for IC50: Homo sapiens, MDA-MB-231, 72 h, MDA-MB-231, MTT, 72 h; for Lipophilic efficiency (LipE = pIC50 – logP): MDA-MB-231
Method in brief: as §1

[5] = tested on: A2780 (ovarian cancer) cells; assay: MTT antiproliferative assay, A2780; type: cell-based, human; conditions: for Lipophilic efficiency (LipE = pIC50 – logP): A2780; for IC50: Homo sapiens, A2780, 72 h
Method in brief: as §1

[6] = tested on: HeLa (cervical cancers) cells; assay: MTT antiproliferative assay, HeLa; type: cell-based, human; conditions: for IC50: Homo sapiens, 72 h
Method in brief: as §1

Compound	IC50 ([1]; Homo sapiens, MCF7, 72 h) [nM]	solubility kinetic at 2 h [2] [µM]	Papp at 4 h, 500 μM [3] [×10⁻⁶ cm/s]	IC50 [4] [nM]	IC50 [5] [nM]	IC50 [6] [nM]	IC50 [1] [nM]	Lipophilic efficiency (LipE = pIC50 – logP) [1]	Lipophilic efficiency (LipE = pIC50 – logP) [4]	Lipophilic efficiency (LipE = pIC50 – logP) [5]	Lipophilic efficiency (LipE = pIC50 – logP) [6]
C[C@@H]1CC[C@@H]([C@](O)(CNCc2ccc(F)cc2)COCc2ccc(F)cc2)[C@H](OCc2ccc(F)cc2)C1 [Compound 45a]	< 1000	122 ± 4.5 (≈ 64.4 µg/mL)	33.3 ± 3	1800	2300	2900	840	−0.69	−1.02	−1.12	−1.23
COc1ccc(CNC[C@](O)(COCc2ccc(OC)cc2)[C@@H]2CC[C@@H](C)C[C@H]2OCc2ccc(OC)cc2)cc1 [Compound 52a]	1400	107 ± 2.6 (≈ 60.3 µg/mL)	23.7 ± 3.8	1700	1300	2000		−0.43	−0.50	−0.40	−0.57
C[C@@H]1CC[C@@H]([C@](O)(CNCc2ccccc2)COCc2ccc(F)cc2)[C@H](OCc2ccc(F)cc2)C1 [Compound 44a]	880	163 ± 1.6 (≈ 83.1 µg/mL)	28.8 ± 2.9	1500	2200	1300		−0.59	−0.81	−1.00	−0.78

Now from value to molecule, other results behind:

IC50 ([1]; Homo sapiens, MCF7, 72 h) [nM]	solubility kinetic at 2 h [2] [µM]	Papp at 4 h, 500 μM [3] [×10⁻⁶ cm/s]	IC50 [4] [nM]	IC50 [5] [nM]	IC50 [6] [nM]	IC50 [1] [nM]	Compound	Lipophilic efficiency (LipE = pIC50 – logP) [1]	Lipophilic efficiency (LipE = pIC50 – logP) [4]	Lipophilic efficiency (LipE = pIC50 – logP) [5]	Lipophilic efficiency (LipE = pIC50 – logP) [6]
3500	31.8 ± 1 (≈ 12.3 µg/mL)	9.8 ± 1.2	9900	9300	5200		C[C@@H]1CC[C@@H]([C@](C)(O)CNCc2cccc(F)c2)[C@H](OCc2ccccc2)C1 [Compound 8a]	0.17	−0.28	−0.25	0.00
9400	34.6 ± 1.1 (≈ 13.1 µg/mL)	26.3 ± 4.6	27600	10900	6500		C[C@@H]1CC[C@@H]([C@@](C)(O)Cn2cnc3ccccc32)[C@H](OCc2ccccc2)C1 [Compound 15b]	−0.10			0.06
2000	82 ± 2.2 (≈ 32.6 µg/mL)	1.8 ± 0.5	11700	12500	6300		COc1cccc(CNC[C@@](C)(O)[C@@H]2CC[C@@H](C)C[C@H]2OCc2ccccc2)c1 [Compound 11a]	0.32			−0.19
